# Assay results reported in PubChem BioAssay AID504907 (The Scripps Research Institute Molecular Screening Center, 2011).
# Target: Glucose-6-phosphatase catalytic subunit 1 (Homo sapiens) (UniProt P35575)
# Test: endogenous G6PC mRNA suppression, late-stage follow-up, mechanism study for RORA inverse agonist project, cell-based, real-time PCR, fluorescence, assay provider (AID 504907)
# Details: HepG2 G6PC mRNA RT-qPCR, 20 h, at 10 µM, stronger effect = lower value
# How it was run: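 Times: compound treatment for 20 h / System: HepG2 cells, native G6Pase gene / Signal: SYBR Green real-time RT-PCR of G6Pase mRNA / Benchmarks: vehicle cells, ROR-targeting siRNA as inhibition reference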
# Glucose-6-phosphatase catalytic subunit 1 (Homo sapiens), sequence (P35575 whole entry, looked up): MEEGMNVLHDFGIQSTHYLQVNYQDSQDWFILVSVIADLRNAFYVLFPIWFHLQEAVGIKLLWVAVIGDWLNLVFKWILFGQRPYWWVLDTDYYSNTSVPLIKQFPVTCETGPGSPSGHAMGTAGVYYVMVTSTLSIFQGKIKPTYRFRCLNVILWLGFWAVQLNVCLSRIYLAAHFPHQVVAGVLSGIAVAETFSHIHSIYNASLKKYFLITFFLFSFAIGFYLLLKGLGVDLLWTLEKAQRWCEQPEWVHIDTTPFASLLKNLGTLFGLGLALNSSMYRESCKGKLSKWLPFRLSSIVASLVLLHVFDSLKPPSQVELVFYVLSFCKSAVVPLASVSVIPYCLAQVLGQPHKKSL
smiles,measurement,setting,value
O=S(=O)(Nc1ccc(C(O)(C(F)(F)F)C(F)(F)F)cc1)c1cccs1,relative mRNA level,with RORA + RORG siRNA,0.279
same,relative mRNA level,with control siRNA,0.676
